# Activity calls are given as the source filed them. No cut-off for these calls is given here.
# Columns and labels:
# [1] = molecular target: Serine/threonine-protein kinase PLK1 (Homo sapiens) (UniProt P53350); experiment: Inhibition of recombinant human N-terminal His6-tagged PLK1 (1 to 603 residues) expressed in baculovirus infected Sf21 cells assessed as remaining activity at 1 uM using ISDELMDATFADQEAKKK as substrate incubated for 30 mins in presence of [gamma-33P]ATP by filter binding method relative to control
# In short: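 Radiometric panel assay run robotically at 21 °C for 30 min, linear in time and enzyme. […] Activity is expressed as percentage of the compound-omitted control, averaged from triplicates ± S.D.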
# [2] = molecular target: Mitogen-activated protein kinase; ERK1/ERK2 (Homo sapiens) (UniProt P27361+P28482); experiment: Inhibition of ERK1/2 in serum starved/PMA-stimulated HEK293 cells assessed as reduction in RSK phosphorylation at S227 residues at 1 uM incubated for 30 mins by immunoblot analysis; assay type: cell-based
# [3] = molecular target: Mitogen-activated protein kinase 12 (Homo sapiens) (UniProt P53778); experiment: Inhibition of recombinant human N-terminal GST-tagged P38gamma (1 to 367 residues) expressed in Escherichia coli assessed as remaining activity at 1 uM using MBP as substrate incubated for 30 mins in presence of [gamma-33P]ATP by filter binding method relative to control
# In short: (§1)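 Radiometric kinase panel run robotically at room temperature (21 °C) for 30 min, linear in time and enzyme. […] Activity is expressed as percent of control without compound, from triplicate determinations ± S.D.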
# [4] = molecular target: Dual specificity mitogen-activated protein kinase kinase 1 (Homo sapiens) (UniProt Q02750); experiment: Inhibition of recombinant human MKK1 (2 to 393 residues) expressed in Escherichia coli assessed as remaining activity at 1 uM using MBP as substrate incubated for 30 mins in presence of [gamma-33P]ATP by filter binding method relative to control
# In short: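 Kinase panel run robotically at 21 °C for 30 min, linear in time and enzyme. […] Compound tested at 1 or 10 µM. Activity given as percentage of incubations without compound, mean of triplicates ± S.D.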
# mTORC2 (Homo sapiens) = mTORC2 (Homo sapiens) (UniProt P42345+Q6R327+Q9BVC4+Q9BPZ7); conditions: HEK293, dose 30-1000 nM, time 30.0 min
# [5] = molecular target: MAP kinase-activated protein kinase 2 (Homo sapiens) (UniProt P49137); experiment: Inhibition of recombinant human N-terminal GST/C-terminal Myc-tagged MAPKAPK2 (46 to 400 residues) expressed in Escherichia coli assessed as remaining activity at 10 uM using KKLNRTLSVA as substrate incubated for 30 mins in presence of [gamma-33P]ATP by filter binding method relative to control
# In short: (§2)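 Incubations ran robotically for 30 min at room temperature (21 °C) under linear conditions. Results are percent activity remaining versus controls without compound, as the mean of triplicates ± S.D.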
# [6] = molecular target: Serine/threonine-protein kinase pim-2 (Homo sapiens) (UniProt Q9P1W9); experiment: Inhibition of recombinant human N-terminal GST-tagged PIM2 (2 to 334 residues) expressed in Escherichia coli assessed as remaining activity at 1 uM using RSRHSSYPAGT as substrate incubated for 30 mins in presence of [gamma-33P]ATP by filter binding method relative to control; in short: as §1
# [7] = molecular target: MAP kinase-interacting serine/threonine-protein kinase 2 (Homo sapiens) (UniProt Q9HBH9); experiment: Inhibition of recombinant human N-terminal GST/C-terminal His6-tagged MNK2alpha (2 to 465 residues) expressed in Escherichia coli assessed as remaining activity at 1 uM using eIF4E as substrate incubated for 30 mins in presence of [gamma-33P]ATP by filter binding method relative to control
# MEF = experiment: Induction of cell cycle arrest in MEF cells assessed as accumulation at G1 phase at 3 uM incubated for 1 to 3 days by propidium iodide staining based flow cytometric analysis (reference value: 21.4 +/- 1.7%); assay type: toxicity; conditions: mouse, time 1-3 day
# [8] = molecular target: Serine/threonine-protein kinase BRSK2 (Homo sapiens) (UniProt Q8IWQ3); experiment: Inhibition of recombinant human N-terminal His6-tagged BRSK2 (2 to 674 residues) expressed in baculovirus infected Sf21 cells assessed as remaining activity at 10 uM using KKLNRTLSFAEPG as substrate incubated for 30 mins in presence of [gamma-33P]ATP by filter binding method relative to control
# In short: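 Assays ran 30 min at 21 °C, robotically and in the linear range. Remaining activity is given relative to incubations lacking compound, as the average of triplicate determinations ± S.D.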
# [9] = molecular target: Serine/threonine-protein kinase pim-1 (Homo sapiens) (UniProt P11309); experiment: Inhibition of recombinant human N-terminal His6-tagged PIM1 (2 to 313 residues) expressed in baculovirus infected Sf21 cells assessed as remaining activity at 1 uM using RSRHSSYPAGT as substrate incubated for 30 mins in presence of [gamma-33P]ATP by filter binding method relative to control; in short: as §2
# [10] = molecular target: Calcium/calmodulin-dependent protein kinase kinase 2 (Homo sapiens) (UniProt Q96RR4); experiment: Inhibition of recombinant human N-terminal GST-tagged CAMKKbeta (1 to 541 residues) expressed in Escherichia coli assessed as remaining activity at 10 uM using DGEFLRTSCGSPNYAARRR as substrate incubated for 30 mins in presence of [gamma-33P]ATP by filter binding method relative to control
# In short: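 Robotic radiometric panel assay, 30 min at room temperature (21 °C), with 10 mM magnesium acetate. […] Compound at 1 or 10 µM. Residual activity expressed relative to compound-free control; triplicate average ± S.D.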
# [11] = molecular target: Phosphorylase b kinase gamma catalytic chain, skeletal muscle/heart isoform (Homo sapiens) (UniProt Q16816); experiment: Inhibition of recombinant human N-terminal GST-tagged PHKgamma1 (2 to 297 residues) expressed in Escherichia coli assessed as remaining activity at 1 uM using phosphorylase b peptide as substrate incubated for 30 mins in presence of [gamma-33P]ATP by filter binding method relative to control
# In short: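 Incubation was 30 min at room temperature (21 °C) under conditions linear with time and enzyme amount. Activity is reported as percent of control lacking compound, triplicate mean ± S.D.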
# [12] = molecular target: Ribosomal protein S6 kinase alpha-1 (Homo sapiens) (UniProt Q15418); experiment: Inhibition of recombinant human N-terminal His6-tagged RSK1 (1 to 735 residues) expressed in baculovirus infected Sf21 cells assessed as remaining activity at 10 uM using KKLNRTLSVA as substrate incubated for 30 mins in presence of [gamma-33P]ATP by filter binding assay relative to control
# [13] = molecular target: Sphingosine kinase 1 (Homo sapiens) (UniProt Q9NYA1); experiment: Inhibition of SPHK1 (unknown origin) assessed as remaining activity at 1 uM using sphingosine as substrate incubated for 30 mins in presence of ATP relative to control
# In short: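 SPHK1 assayed with 10 μM sphingosine, 10 μM ATP in 50 mM Tris/HCl pH 7.5, 150 mM NaCl, 5 mM MgCl2, 1 mM EGTA, 1 mM DTT, 30 min at room temperature. ATP remaining read by Kinase-Glo Plus luminescence after 10 min. Activity as % of control, triplicate.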
smiles,measurement,setting,value
COc1ccc(-c2ccc3c(N4CCOCC4)nc(N4C[C@@H](C)O[C@@H](C)C4)nc3n2)cc1CO [Ku-0063794],Activity,[1],76%
same,inhibition,[2],inactive
same,Activity,[3],89%
same,Activity,[4],96%
same,inhibition,mTORC2 (Homo sapiens),Dose-Dependent Effect
same,Activity,[5],81%
same,Activity,[6],86%
same,Activity,[7],87%
same,Activity,MEF,42.4%
same,Activity,[8],72%
same,Activity,[9],89%
same,Activity,[10],94%
same,Activity,[11],89%
same,Activity,[12],86%
same,Activity,[13],108%
